{"source": "ChEMBL document CHEMBL3608292", "about": "“Synthesis and biological evaluation of novel myrtucommulones and structural analogues that target mPGES-1 and 5-lipoxygenase” (Eur J Med Chem, 2015)", "key": {"[1]": {"target": "T1, Polyunsaturated fatty acid 5-lipoxygenase (Homo sapiens, UniProt P09917)", "T1 sequence (P09917 whole entry)": "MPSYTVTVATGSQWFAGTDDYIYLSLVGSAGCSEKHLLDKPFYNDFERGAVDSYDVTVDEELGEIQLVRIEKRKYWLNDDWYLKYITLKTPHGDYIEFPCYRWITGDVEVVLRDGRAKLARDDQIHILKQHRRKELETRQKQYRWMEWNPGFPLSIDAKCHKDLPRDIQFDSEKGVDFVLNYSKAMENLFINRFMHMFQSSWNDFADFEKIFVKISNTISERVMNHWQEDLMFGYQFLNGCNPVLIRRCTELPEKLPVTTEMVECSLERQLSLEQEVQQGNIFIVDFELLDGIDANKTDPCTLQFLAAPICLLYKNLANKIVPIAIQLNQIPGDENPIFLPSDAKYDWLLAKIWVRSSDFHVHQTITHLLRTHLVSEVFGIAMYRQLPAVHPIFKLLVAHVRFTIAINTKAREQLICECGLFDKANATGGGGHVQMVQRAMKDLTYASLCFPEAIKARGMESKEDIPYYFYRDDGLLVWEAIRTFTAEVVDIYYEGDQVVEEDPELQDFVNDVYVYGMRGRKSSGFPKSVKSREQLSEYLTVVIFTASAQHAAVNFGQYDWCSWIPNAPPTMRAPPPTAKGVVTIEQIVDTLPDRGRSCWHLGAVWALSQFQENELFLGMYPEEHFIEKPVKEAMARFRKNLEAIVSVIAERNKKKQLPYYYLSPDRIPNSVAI", "assay": "Inhibition of recombinant human 5-LO expressed in Escherichia coli BL21 using arachidonic acid as substrate assessed as formation of all-trans isomer of LTB4, 5-H(P)ETE preincubated for 5 to 10 mins followed by substrate addition measured after 10 mins by HPLC analysis"}, "[2]": {"tested_on": "Jurkat", "assay": "Cytotoxicity against human Jurkat cells assessed as induction of cell death after 48 hrs by MTT assay", "type": "functional, cell-based", "outline": "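Jurkat T cells grown in RPMI 1640 with 10% heat-inactivated FCS, 10 mM HEPES, penicillin/streptomycin at 37 °C, 5% CO₂. Seeded at 2 × 10⁴ per well. Compounds or 0.3% DMSO vehicle added for 48 h. MTT then added until blue staining, cells lysed overnight in 10% SDS/20 mM HCl, absorbance read at 570 nm. Three to four independent experiments.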"}, "[3]": {"target": "T1, Polyunsaturated fatty acid 5-lipoxygenase", "assay": "Inhibition of 5-LO in human PMNL using arachidonic acid as substrate preincubated for 10 mins followed by substrate addition measured after 10 mins by HPLC analysis"}, "[4]": {"target": "Prostaglandin G/H synthase 1 (Homo sapiens, UniProt P23219)", "sequence (P23219 whole entry)": "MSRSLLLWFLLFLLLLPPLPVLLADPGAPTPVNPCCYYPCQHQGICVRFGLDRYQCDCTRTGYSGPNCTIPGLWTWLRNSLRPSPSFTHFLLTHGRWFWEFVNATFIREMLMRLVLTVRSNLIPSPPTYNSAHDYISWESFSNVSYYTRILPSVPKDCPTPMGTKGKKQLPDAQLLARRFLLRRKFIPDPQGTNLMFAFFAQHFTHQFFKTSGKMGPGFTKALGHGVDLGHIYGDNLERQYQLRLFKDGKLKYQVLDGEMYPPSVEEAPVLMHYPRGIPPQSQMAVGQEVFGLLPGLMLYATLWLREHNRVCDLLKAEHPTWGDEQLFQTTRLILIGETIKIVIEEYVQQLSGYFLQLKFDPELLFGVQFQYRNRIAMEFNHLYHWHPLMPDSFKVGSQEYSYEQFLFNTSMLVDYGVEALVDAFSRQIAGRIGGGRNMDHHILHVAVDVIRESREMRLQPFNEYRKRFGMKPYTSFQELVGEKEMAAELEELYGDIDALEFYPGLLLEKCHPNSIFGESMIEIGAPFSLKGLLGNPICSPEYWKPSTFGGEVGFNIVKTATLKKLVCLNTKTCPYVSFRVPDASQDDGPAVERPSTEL", "assay": "Inhibition of COX-1 in human platelet using arachidonic acid as substrate assessed as formation of 12-HHT preincubated for 10 mins followed by substrate addition measured after 5 mins by HPLC analysis"}, "[5]": {"target": "T1, Polyunsaturated fatty acid 5-lipoxygenase", "assay": "Inhibition of recombinant human 5-LO expressed in Escherichia coli BL21 using arachidonic acid as substrate assessed as formation of LTB4, 5(S),12(S)-DiHETE, 5-H(p)ETE preincubated for 5 to 10 mins followed by substrate addition measured after 10 mins by HPLC"}, "[6]": {"target": "T2, Prostaglandin E synthase (Homo sapiens, UniProt O14684)", "T2 sequence (O14684 whole entry)": "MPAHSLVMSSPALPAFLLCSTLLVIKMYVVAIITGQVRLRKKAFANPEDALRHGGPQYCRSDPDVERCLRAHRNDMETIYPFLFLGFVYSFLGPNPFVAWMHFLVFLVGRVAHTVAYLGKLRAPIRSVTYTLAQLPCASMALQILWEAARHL", "assay": "Inhibition of mPGES-1 in microsomal membranes isolated from interleukin-1beta-stimulated human A549 cells using PGH2 as substrate assessed as PGE2 formation preincubated for 15 mins followed by substrate addition measured after 1 min by RP-HPLC analysis", "type": "cell membranes", "outline": "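A549 cells kept 16 h in DMEM with 2% FCS, then 1 ng/ml IL-1β for 72 h. Cells homogenized and sonicated, microsomes obtained by centrifugation at 10,000 × g then 174,000 × g. Microsomes in 0.1 M potassium phosphate pH 7.4 with 2.5 mM glutathione, preincubated 15 min with compound or 0.3% DMSO. 20 µM PGH₂ (final) for 1 min at 4 °C. Stopped with FeCl₂/citric acid containing 11β-PGE₂, solid-phase extraction, RP-HPLC with UV at 195 nm.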"}, "[7]": {"target": "T1, Polyunsaturated fatty acid 5-lipoxygenase", "assay": "Inhibition of 5-LO in ionophore A23187-stimulated human PMNL using arachidonic acid as substrate assessed as formation of LTB4, 5(S),12(S)-DiHETE, 5-H(p)ETE preincubated for 15 mins followed by substrate and ionophore addition measured after 10 mins by HPLC analysis"}}}
{"smiles": "CC(C)C(=O)c1c(O)c([C@H](C2=C(O)C(C)(C)C(=O)C(C)(C)C2=O)C(C)C)c(O)c([C@H](C2=C(O)C(C)(C)C(=O)C(C)(C)C2=O)C(C)C)c1O", "note": "[MYRTUCOMMULONE A]", "values": [{"measurement": "IC50", "setting": "[1]", "result": 15, "unit": "µM"}, {"measurement": "EC50", "setting": "[2]", "result": 2.4, "unit": "µM"}, {"measurement": "IC50", "setting": "[3]", "result": 1.8, "unit": "µM"}, {"measurement": "IC50", "setting": "[4]", "result": 17, "unit": "µM"}, {"measurement": "IC50", "setting": "[5]", "result": 5, "unit": "µM"}, {"measurement": "IC50", "setting": "[6]", "result": 1, "unit": "µM"}, {"measurement": "IC50", "setting": "[7]", "result": 3.2, "unit": "µM"}]}
